Screening data (PubChem BioAssay)
An excerpt weighted towards active compounds, which were near 4.1% of everything screened.
DNA FID counter-1 = fluorescent intercalator displacement, NS3 helicase counter-screen. DNA fluorescent intercalator displacement, fluorescence. inhibition, % at 7.9 µM. hit rate 0.17% among 290,000;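 also: 0% = vehicle and 100% = reference compound; higher means more ethidium bromide displaced from hairpin DNA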
T cruzi repl = blocks replication of Trypanosoma cruzi; inhibition, % (no concentration beside the values); T. cruzi beta-gal in NIH3T3, luminescence, 90 h; hit rate 1.4% among 300,000; AID 1885;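 active = mean inhibition across valid replicates above about 55%, limit read from the data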;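 also: signal also drops with host cell toxicity which is not excluded here; 0% = plate median of DMSO wells and 100% = zero luminescence signal; higher percent means less beta-gal luminescence so fewer parasites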
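Assay system: NIH/3T3 host cells with β-galactosidase reporter T. cruzi; input: 5,000 host fibroblasts per well; compound: single 50 nL compound addition per well in DMSO; timing: ≥90 h infection period, 3 h prior cell attachment; measured by: GalScreen β-gal luminescence, detergent lysis, 60 min; evaluation: percent inhibition of parasite-derived β-gal signal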
MEKK2wt PB1 HTS = raises or lowers MEK5 binding to wildtype human MEKK2 PB1 domain | hit rate 1.1% among 290,000 | AID 1531 | bead flow cytometry, Alexa488-MEK5 binding to MEKK2 WT; actives lie on both sides | Q9Y2U5 | binding response (% of control), % at 10 µM; in the data active = binding response below about 67% or above about 130%
HCV NS3 hel inh = HCV NS3 helicase inhibition | inhibition, % at 10.9 µM | NS3 helicase DNA unwinding, Cy5 molecular beacon fluorescence | hit rate 0.56% among 290,000;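 active = inhibition above the mean of all tested compounds plus 3 SD, set per campaign, cut at about 35% in these data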;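 also: 0% = DMSO wells and 100% = thioflavine S control wells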
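Compound dosing – single dose, 10.9 µM nominal final, DMSO 0.8% final · System – NS3 helicase fragment of HCV · Buffer or medium – MOPS pH 6.5, MgCl2, DTT, Tween20, BSA · Signal – Cy5 beacon fluorescence read at start and 1 h · Also added – annealed dual-labelled DNA beacon duplex, ATP-started · Schedule – 1 h at 25 °C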
MEKK3 PB1 HTS = modulators (inhibitors or enhancers) of MEK5 binding to human MEKK3 PB1 domain; Q99759; bead-based flow cytometry, Alexa488-MEK5 binding to MEKK3; actives lie on both sides; 0 = blocked by unlabeled MEK5, 100 = vehicle; binding response (% of control), % at 10 µM; hit rate 1.4% among 290,000;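 active = binding response more than 3 SD above or below the average of its plate-row segment, actives on both sides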;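 also: Alexa488 bead fluorescence after subtracting the streptavidin-only scavenger bead signal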
Target sequence (Q99759 whole entry, looked up, the tested form may be a part): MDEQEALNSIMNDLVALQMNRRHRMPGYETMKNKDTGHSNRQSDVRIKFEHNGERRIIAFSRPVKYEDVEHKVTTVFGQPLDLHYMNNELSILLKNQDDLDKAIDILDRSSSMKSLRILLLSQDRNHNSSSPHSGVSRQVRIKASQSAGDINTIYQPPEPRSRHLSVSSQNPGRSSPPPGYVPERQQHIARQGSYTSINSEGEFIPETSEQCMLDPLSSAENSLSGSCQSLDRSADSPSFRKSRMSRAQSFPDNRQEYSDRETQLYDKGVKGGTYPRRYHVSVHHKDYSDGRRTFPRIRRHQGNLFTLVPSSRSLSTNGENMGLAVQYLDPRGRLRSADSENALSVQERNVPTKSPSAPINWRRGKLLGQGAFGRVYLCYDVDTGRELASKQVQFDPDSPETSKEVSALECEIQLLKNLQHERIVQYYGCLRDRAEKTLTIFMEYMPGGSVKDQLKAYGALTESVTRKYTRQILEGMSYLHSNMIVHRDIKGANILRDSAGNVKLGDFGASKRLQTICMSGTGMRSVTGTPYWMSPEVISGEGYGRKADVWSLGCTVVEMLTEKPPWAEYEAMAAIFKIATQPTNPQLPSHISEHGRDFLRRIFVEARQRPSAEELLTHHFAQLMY
MEKK2mut PB1 HTS = signal of MEK5 binding to mutant human MEKK2 PB1 domain. bead flow cytometry, Alexa488-MEK5 binding to MEKK2 mutant. percent response, % at 10 µM. hit rate 0.35% among 290,000; in the data active = percent response above about 24%, passing the limit was not always enough
MEKK2wt confirm = raises or lowers MEK5 binding to wildtype human MEKK2, retest; shares compounds with MEKK3 PB1 HTS; bead flow cytometry, Alexa488-MEK5 binding to MEKK2 WT; actives lie on both sides; binding response (% of control), % at 10 µM; hit rate 2.4% among 5,900; AID 1892; in the data active = binding response below about 16% or above about 210%; inactive = in between
MEKK2mut confirm = signal of MEK5 binding to mutant human MEKK2, retest | shares compounds with MEKK3 PB1 HTS | bead flow cytometry, Alexa488-MEK5 binding to MEKK2 mutant | percent response, % at 10 µM | hit rate 2% among 5,900; in the data active = percent response mostly above about 71%, no sharp cut-off; inactive = mostly below about 38%;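 also: higher means compound restores mutant binding toward wildtype level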
MEKK3-MEK5 inh = confirmation of inhibitors of MEK5 binding to human MEKK3 | shares compounds with MEKK3 PB1 HTS | bead flow cytometry, Alexa488-MEK5 binding to MEKK3; hits give low values | binding response (% of control), % at 10 µM | hit rate 1.8% among 5,900 | AID 1894;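 active = binding response below 72% of control, or above a set upper limit, though filed actives all read lower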;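 also: 100% = DMSO only wells and 0% = binding blocked by excess unlabeled MEK5; lower values mean stronger disruption of MEK5 binding to MEKK3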
NS3 helicase cf = confirmation of Hepatitis C virus NS3 helicase inhibitors. shares compounds with HCV NS3 hel inh. NS3 helicase DNA unwinding, Cy5 molecular beacon fluorescence. inhibition, % at 10.9 µM. hit rate 31% among 1,600. AID 1943;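 active = inhibition above the mean of all tested compounds plus 3 SD, cutoff set per campaign, cut at about 36% in these data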
DNA FID counter-2 = intercalator displacement, NS3 helicase counter-screen | shares compounds with HCV NS3 hel inh | DNA fluorescent intercalator displacement, fluorescence | AID 1945 | hit rate 4% among 1,600 | inhibition, % at 7.9 µM;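 also: 0% = vehicle and 100% = reference compound; higher means more displacement of ethidium bromide from the DNA hairpin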
DNA FID DR = displaces fluorescent intercalator from DNA, HCV helicase counter-screen. shares compounds with HCV NS3 hel inh. fluorescent intercalator displacement from DNA, fluorescence. IC50, µM. 120 tested, under 10 active. AID 2172; call rule not given here
The depositor's hits bear a star; nt = no result given; [ ] = remark or other dose. Rule as the data show it, unless noted: active = inhibition above about 37%; inactive = the rest.

SMILES | DNA FID counter-1 | T cruzi repl | MEKK2wt PB1 HTS | HCV NS3 hel inh | MEKK3 PB1 HTS | MEKK2mut PB1 HTS | NS3 helicase cf | DNA FID counter-2 | others
O=C(CSc1n[nH]c(=O)[nH]c1=O)c1ccccc1[N+](=O)[O-] | -8 | 6 | 70 | 9 | 64*[inhibitor] | -33 | nt | nt | MEKK2wt confirm=102;MEKK2mut confirm=3;MEKK3-MEK5 inh=107
CCN1CCN(c2ccc(S(=O)(=O)N3CCCCC3)cc2NC(=O)/C=C/c2ccc(F)cc2)CC1 | nt | 47 | nt | nt | nt | nt | nt | nt
Cc1ccc(SCc2nc3ccccc3n2CC(=O)Nc2ccccc2)cc1 | -9 | 33 | 100 | 1 | 98 | 4 | nt | nt
COc1cccc2c1NC(C(=O)O)C1CC=CC21 (stereo not drawn) | -19 | 0 | 29*[inhibitor] | 58* | 79 | -40 | 93* | -2 | MEKK2wt confirm=86;MEKK2mut confirm=-9;MEKK3-MEK5 inh=84
CCC(=Nc1ccc(N)cc1)C1=C(O)C(C(=O)OC)C(C)(C)CC1=O (stereo not drawn) | -23 | -28 | 100 | 47* | 99 | 3 | -16 | -12
CCOc1cc(S(=O)(=O)NCc2ccccc2)ccc1Br | -11 | 16 | 97 | -8 | 101 | -3 | nt | nt
COc1ccc(N(CC2CO2)S(=O)(=O)c2ccc(C)cc2)cc1 (stereo not drawn) | -17 | -13 | 95 | 6 | 97 | -5 | nt | nt
Cc1ccc(NC(=S)Nc2cccc(-c3n[nH]c(=S)o3)c2)cc1 | -5 | -2 | 104 | 39* | 109 | 14 | 35 | -6
COc1ccc(-n2c(=O)c3ccccc3n(CC(=O)NC3CCCCC3)c2=O)cc1OC | -5 | -6 | 82 | -1 | 102 | -6 | nt | nt
O=C(Nc1ccccc1)c1ccc(Br)c(S(=O)(=O)Nc2ccccn2)c1 | -18 | 4 | 101 | 8 | 102 | 2 | nt | nt
COc1cccc(N2C(=O)CC(Nc3ccc(N4CCOCC4)cc3)C2=O)c1 (stereo not drawn) | -23 | -6 | 101 | 34 | 97 | 0 | nt | nt
S=c1nc(COc2ccccc2)[nH]c2ccccc12 | -13 | -15 | 92 | 42* | 99 | -1 | -12 | 3
Cc1cc(/C=C2\Cc3ccccc3C2=O)c(C)n1-c1ccccc1 | -19 | 0 | 94 | 39* | 94 | 1 | -17 | -20
COc1cccc(C(=O)N/N=C/c2ccc(OC)c(COc3ccccc3C(N)=O)c2)c1 | -31 | -11 | 108 | 43* | 102 | 9 | -12 | -41
CCOC(=O)c1c(-c2ccccc2)oc2ccc(OCC(=O)NNC(=O)CCC(=O)O)cc12 | -48 | -2 | 9.0*[inhibitor] | 41* | 5.0*[inhibitor] | -49 | 9 | -18 | MEKK2wt confirm=94;MEKK2mut confirm=-3;MEKK3-MEK5 inh=94
Cc1cccc(NC(=O)CSCC(=O)Nc2ccccc2C(=O)NC2CC2)c1 | nt | -14 | nt | nt | nt | nt | nt | nt
CC1=C(C)Cc2c(OC(=O)c3ccccc3)ccc(OC(=O)c3ccccc3)c2C1 | -8 | -18 | 51 | 17 | 42*[inhibitor] | 8 | -11 | 1 | MEKK2wt confirm=101;MEKK2mut confirm=2;MEKK3-MEK5 inh=98
COc1ccc(C)cc1NCc1cc(=O)oc2cc(-c3ccccc3)c(O)cc12 | -4 | -10 | 104 | 49* | 101 | 9 | 0 | 10
Cn1cccc1Cc1nnc(SCC(=O)Nc2nc3ccccc3s2)n1CCc1ccccc1 | -48 | nt | 112 | 52* | 108 | 8 | 5 | -21
O=[N+]([O-])c1cc(Cc2ccccc2)cc(C=Nc2ccc(N3CCOCC3)cc2)c1O | 3 | 32 | 97 | 50* | 146* | 0 | 55* | 23 | MEKK2wt confirm=89;MEKK2mut confirm=-5;MEKK3-MEK5 inh=96;DNA FID DR=>79
Cc1ccc2[nH]c(=O)c(CN(CC3COCCO3)C(=O)Nc3ccccc3F)cc2c1 (stereo not drawn) | 2 | 13 | 81 | 16 | 91 | -13 | nt | nt
COc1ccc2ccccc2c1C1CC(=O)N2CN(Cc3ccco3)CSC2=C1C#N (stereo not drawn) | -44 | 11 | 104 | 47* | 101 | 3 | 46* | -35
CN(C)c1ccc(/C=C/c2ccc3c4ccccc4ccc3[n+]2-c2ccccc2)cc1 | 78* | nt | 41* | 63* | 18*[inhibitor] | -33 | 91* | 101* | MEKK2wt confirm=138;MEKK2mut confirm=56;MEKK3-MEK5 inh=81
CCOC(=O)Cc1csc(NC(=O)Cn2c(=O)oc3ccccc32)n1 | -9 | -12 | 95 | 23 | 94 | -4 | nt | nt
O=C(O)CCC(=O)N1N=C(c2c(-c3ccccc3)c3cc(Cl)ccc3[nH]c2=O)CC1c1cccs1 (stereo not drawn) | -42 | -18 | 105 | 37* | 134* | 1 | 90* | -9 | MEKK2wt confirm=102;MEKK2mut confirm=-3;MEKK3-MEK5 inh=101
SMILES | DNA FID counter-1 | T cruzi repl | MEKK2wt PB1 HTS | HCV NS3 hel inh | MEKK3 PB1 HTS | MEKK2mut PB1 HTS | NS3 helicase cf | DNA FID counter-2 | others
COc1cc2c(cc1OC)CN(C1CCC(C)CC1)CC2 (stereo not drawn) | 3 | -1 | 114 | 10 | 109 | 10 | nt | nt
COc1ccc(C2/C(=C(\O)c3ccc4c(c3)OCCO4)C(=O)C(=O)N2c2nc(C)c(C(C)=O)s2)cc1 (stereo not drawn) | -30 | -9 | 96 | 38* | 97 | -1 | 64* | -11 | DNA FID DR=>79
Cc1ccc(F)c(NC(=S)Nc2cccc3ccccc23)c1 | 1 | 7 | 98 | 52* | 100 | 5 | 4 | 6
COc1ccccc1-c1coc2cc(O)cc(O)c2c1=O | -5 | -4 | 99 | -8 | 97 | 3 | nt | nt
O=[N+]([O-])c1ccc(Cl)cc1NCC1CCCO1 (stereo not drawn) | -1 | 6 | 108 | 9 | 108 | 7 | nt | nt
Oc1oc(-c2cccc3ccccc23)nc1C=NCc1ccccc1 | 1 | nt | 96 | -10 | 97 | -2 | nt | nt
COCCn1c(SCC(=O)NC(=O)NC(C)C)nc2ccccc21 | -13 | -12 | 97 | -2 | 99 | -2 | nt | nt
